Experimental data taken from ChEMBL document CHEMBL4431362, “Identification of small molecule inhibitors of botulinum neurotoxin serotype E via footprint similarity” (Bioorg Med Chem, 2016).
Calls of active or inactive are those of the source. No cut-off for these calls is given here. Square brackets hold non-standard residues; d marks the D form. Peptide text beside a SMILES is read from it. * marks the point of attachment. ξ: configuration not given here. Dnp = O=[N+]([O-])c1ccc(*)c([N+](=O)[O-])c1; ξDab = NCCC(N)C(=O)O

Key:
[1] = target: T1, Botulinum neurotoxin type E (Clostridium botulinum) (UniProt Q00496); experiment: Inhibition of Clostridium botulinum BoNT/E light chain-mediated SNAP-25 cleavage assessed as reduction in residual activity using SNAP-Etide as substrate at 100 uM after 15 mins by micro plate reader method
T1 sequence (whole entry): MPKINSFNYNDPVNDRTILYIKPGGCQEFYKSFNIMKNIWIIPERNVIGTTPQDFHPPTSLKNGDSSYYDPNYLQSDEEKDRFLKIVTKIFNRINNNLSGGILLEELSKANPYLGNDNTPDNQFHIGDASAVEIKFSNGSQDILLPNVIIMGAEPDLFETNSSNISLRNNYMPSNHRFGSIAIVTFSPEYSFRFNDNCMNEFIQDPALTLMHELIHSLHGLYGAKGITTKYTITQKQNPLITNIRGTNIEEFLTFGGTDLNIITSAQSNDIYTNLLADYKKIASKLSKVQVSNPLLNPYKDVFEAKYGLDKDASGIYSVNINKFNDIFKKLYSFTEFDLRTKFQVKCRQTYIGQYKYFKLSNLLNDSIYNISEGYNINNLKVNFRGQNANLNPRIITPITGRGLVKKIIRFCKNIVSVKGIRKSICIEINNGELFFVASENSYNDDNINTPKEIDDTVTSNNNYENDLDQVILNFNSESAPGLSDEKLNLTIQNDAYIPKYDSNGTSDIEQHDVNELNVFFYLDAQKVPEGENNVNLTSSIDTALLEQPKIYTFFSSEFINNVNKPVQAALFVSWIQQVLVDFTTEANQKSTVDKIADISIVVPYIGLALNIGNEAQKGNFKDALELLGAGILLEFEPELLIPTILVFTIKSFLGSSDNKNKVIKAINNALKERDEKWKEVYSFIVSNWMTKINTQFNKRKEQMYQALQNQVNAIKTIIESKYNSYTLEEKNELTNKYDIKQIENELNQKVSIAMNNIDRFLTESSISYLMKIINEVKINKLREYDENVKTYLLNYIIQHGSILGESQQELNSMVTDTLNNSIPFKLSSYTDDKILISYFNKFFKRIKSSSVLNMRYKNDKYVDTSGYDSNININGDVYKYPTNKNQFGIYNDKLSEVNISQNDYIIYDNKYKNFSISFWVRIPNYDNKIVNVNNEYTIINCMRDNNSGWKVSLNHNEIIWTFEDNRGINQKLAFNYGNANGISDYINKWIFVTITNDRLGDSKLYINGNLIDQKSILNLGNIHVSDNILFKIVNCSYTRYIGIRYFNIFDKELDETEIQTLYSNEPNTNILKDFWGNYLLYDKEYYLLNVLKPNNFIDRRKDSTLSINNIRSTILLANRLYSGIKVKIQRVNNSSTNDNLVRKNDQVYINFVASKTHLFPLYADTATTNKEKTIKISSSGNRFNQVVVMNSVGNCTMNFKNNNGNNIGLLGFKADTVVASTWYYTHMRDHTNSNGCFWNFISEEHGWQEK
Summary of the method: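 Compound was preincubated 15 min with 2.5 nM BoNT/E light chain in 20 mM Hepes pH 7.4 with 2 mM DTT (final DMSO ≤1%). Reaction was started with 10 µM SNAP-Etide at 37°C and read as fluorescence (ex 320/em 420 nm). Percent inhibition = [1 − (test initial velocity ÷ mean initial velocity of two DMSO controls)] × 100.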

[2] = target: T1, Botulinum neurotoxin type E (Clostridium botulinum); experiment: Inhibition of Clostridium botulinum BoNT/E light chain using GFP-tagged VAMP2/SNAP-25 (Ala128 to Gly206 residues) as substrate at 100 uM after 15 mins by GFP based micro plate reader method
Summary of the method: (§1)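 Immobilised biotinylated AviTag–VAMP2/SNAP-25(Ala128–Gly206)–GFP substrate on streptavidin plates. BoNT/E light chain (25 nM) in 20 mM Hepes pH 7.4 with 2 mM DTT was preincubated 15 min with compound before addition to the wells. Liberated GFP was read at 37°C (ex 460/em 506 nm). Percent inhibition at a single concentration, run in triplicate.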

[3] = target: T1, Botulinum neurotoxin type E (Clostridium botulinum); experiment: Inhibition of Clostridium botulinum BoNT/E light chain using GFP-tagged VAMP2/SNAP-25 (Ala128 to Gly206 residues) as substrate at 25 uM after 15 mins by GFP based micro plate reader method; summary of the method: as §1
[4] = target: T1, Botulinum neurotoxin type E (Clostridium botulinum); experiment: Inhibition of Clostridium botulinum BoNT/E light chain using GFP-tagged VAMP2/SNAP-25 (Ala128 to Gly206 residues) as substrate at 12.5 uM after 15 mins by GFP based micro plate reader method; summary of the method: as §1
[5] = target: T2, Botulinum neurotoxin type E (Clostridium botulinum, UniProt Q00496); experiment: (§2) Inhibition of Clostridium botulinum BoNT/E light chain using GFP-tagged VAMP2/SNAP-25 (Ala128 to Gly206 residues) as substrate after 15 mins by GFP based micro plate reader method
T2 sequence (Q00496 whole entry): T1 sequence (whole entry)
Summary of the method: (§3)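 Recombinant BoNT/E light chain (25 nM) in 20 mM Hepes pH 7.4 with 2 mM DTT, preincubated 15 min with compound, then added to streptavidin plates carrying an immobilised biotinylated AviTag–VAMP2/SNAP-25–GFP substrate. GFP release was followed at 37°C (ex 460/em 506 nm). Triplicates over a range of concentrations; IC50 came from a sigmoid fit with Hill slope fixed at 1. The ratio uses the reference inhibitor run under the same conditions.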

[6] = target: T1, Botulinum neurotoxin type E (Clostridium botulinum); experiment: Potency index, ratio of IC50 for NSC-77053 to IC50 for test compound for inhibition of Clostridium botulinum BoNT/E light chain using GFP-tagged VAMP2/SNAP-25 (Ala128 to Gly206 residues) as substrate after 15 mins by GFP based micro plate reader method; summary of the method: as §3
[7] = target: T1, Botulinum neurotoxin type E (Clostridium botulinum); experiment: as §2; summary of the method: as §3
[8] = target: T3, Botulinum neurotoxin type A (Clostridium botulinum, UniProt P0DPI0); experiment: Inhibition of protease activity of Clostridium botulinum BoNT/A using SNAP-25 as substrate by FRET analysis
[9] = target: T3, Botulinum neurotoxin type A; experiment: Inhibition of protease activity of Clostridium botulinum BoNT/A using N(K)-acetyl)-SNKTRIDEANQRATKML-carboxamide as substrate
[10] = target: T3, Botulinum neurotoxin type A; experiment: Inhibition of Clostridium botulinum BoNT/A light chain

T3 sequence (P0DPI0 2-448 limits assumed): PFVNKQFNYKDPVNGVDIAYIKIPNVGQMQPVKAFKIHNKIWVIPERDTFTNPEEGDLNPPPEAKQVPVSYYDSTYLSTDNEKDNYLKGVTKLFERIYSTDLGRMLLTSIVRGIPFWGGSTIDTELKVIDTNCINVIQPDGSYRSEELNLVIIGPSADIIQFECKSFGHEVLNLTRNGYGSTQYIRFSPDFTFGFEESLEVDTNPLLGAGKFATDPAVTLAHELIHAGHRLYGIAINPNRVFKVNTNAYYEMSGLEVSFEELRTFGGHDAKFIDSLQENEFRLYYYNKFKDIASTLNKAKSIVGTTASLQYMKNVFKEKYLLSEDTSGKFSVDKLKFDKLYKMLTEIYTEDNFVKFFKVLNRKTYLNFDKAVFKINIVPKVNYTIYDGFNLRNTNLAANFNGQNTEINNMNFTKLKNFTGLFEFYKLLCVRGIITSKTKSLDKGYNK

Row | Compound | inhibition [1] | inhibition [7] | other results
1 | Cc1cccc(NC(=O)[C@@H](CC(C)C)NS(=O)(=O)c2ccc3oc(=O)n(C)c3c2)c1C | 71% | – | inhibition [2]: 84%; inhibition [3]: 58%; inhibition [4]: 46.5%; IC50 [5]: 14.2 µM; Ratio IC50 [6]: 3
2 | CC[C@H](C)[C@H](NS(=O)(=O)c1ccc2oc(=O)n(C)c2c1)C(=O)Nc1cccc(C)c1C | – | – | IC50 [5]: 16 µM
3 | COc1ccc(CNC(=O)C(=O)N[C@@H](C)[C@H](c2cccs2)N2CCN(Cc3ccccc3)CC2)cc1 | 47% | inactive | –
4 | O=C(/C=C/c1ccc(Cl)cc1)NO | – | – | IC50 [8]: 15 µM
5 | Cc1cc(C)cc(N(CC(=O)Nc2ccc(C(F)(F)F)cc2)S(=O)(=O)c2c(C)nc(O)nc2O)c1 | 42% | inactive | –
6 | CSCC[C@H](NC(=O)C(CCN)NC(=O)[C@@H](NC(=O)[C@H](Cc1c[nH]c2ccccc12)NC(=O)[C@H](CCCNC(=N)N)NC(=O)C(N)CCNc1ccc([N+](=O)[O-])cc1[N+](=O)[O-])[C@@H](C)O)C(=O)N[C@@H](CC(C)C)C(=O)O (stereo partly specified) (H-[ξDab](Dnp)RWT[ξDab]ML-OH) | – | – | Ki [9]: 0.041 µM
7 | CC(=O)N/C(=C\c1c[nH]c2ccccc12)C(=O)N[C@@H](Cc1c[nH]c2ccccc12)C(=O)O (stereo in doubt) | 52% | inactive | –
8 | Cc1cccc(NC(=O)[C@H](CC(C)C)NS(=O)(=O)c2ccc3oc(=O)n(C)c3c2)c1C | – | – | inhibition [2]: 77.5%; inhibition [3]: 62.5%; inhibition [4]: 52%
9 | CC(=O)c1cccc(NC(=O)CSc2nnc(SCC(=O)Nc3cccc(C(C)=O)c3)s2)c1 | 31% | inactive | –
10 | N=C(N)NCCC[C@H](NC(=O)[C@@H](N)CCCNC(=N)N)C(=O)NCC(=O)N[C@@H](Cc1ccccc1)C(=O)O (H-RRGF-OH) | – | – | IC50 [10]: 0.9 µM
11 | H-CRATKML-OH | – | – | Ki [9]: 2 µM
12 | O=C(O)c1ccccc1C(=O)c1ccc2c(c1)Cc1ccccc1-2 | – | – | IC50 [5]: 48.5 µM
13 | Cc1ccc(NC(=O)N2CC(=O)N(CC(=O)NC[C@H]3CCCO3)c3ccccc32)cc1 | 33% | inactive | –
14 | COc1ccc(N(CC(=O)Nc2ccc(F)c(Cl)c2)S(=O)(=O)c2c(C)[nH]c(=O)[nH]c2=O)cc1 | 41% | inactive | –
15 | CCOc1ccc(NC(=O)CSc2nccn2-c2cccc(C(=O)Nc3ccccc3)c2)cc1 | 40% | inactive | –
16 | CCOc1ccc(OCC)c(NC(=O)CSc2cc(N3CCC(C(=O)NC4CC4)CC3)ncn2)c1 | 25% | inactive | –
